{"data": "Results from different studies", "target": "Serine/threonine-protein kinase MRCK beta (CDC42BPB, Homo sapiens, UniProt Q9Y5S2)", "note": "Each line is one published result; the experiments were not run side by side."}
{"SMILES": "c1cnn2ncc(-c3ccnc(N4CCC45COC5)n3)c2c1", "read-out": "binding", "concentration": "1 µM", "remaining binding [%]": 94}
{"SMILES": "Nc1c(C(=O)NCc2ccc(C(=O)NCCCC3CCCCC3)cc2)cnn1-c1ccccc1", "read-out": "cell-free assay", "method": "competition with immobilised ligand", "concentration": "0.1 µM", "remaining binding [%]": 100}
{"SMILES": "CC1CCCN1c1nccc(-c2cnn3ncccc23)n1 (stereo not drawn)", "read-out": "binding", "concentration": "1 µM", "remaining binding [%]": 97}
{"SMILES": "O=C(Nc1cccnn1)N1CC(C/C=C/c2cncc(Oc3ccc(C(F)(F)F)cn3)n2)C1", "read-out": "cell-free assay", "method": "competition with immobilised ligand", "concentration": "1 µM", "remaining binding [%]": 100}
{"SMILES": "C=CC(=O)N1CCC(C(=O)NCC(=O)N2CCN(c3nc(-c4cnc(N)nc4C(F)F)nc(N4CCOCC4)n3)CC2)CC1", "read-out": "binding", "method": "competition with immobilised ligand", "concentration": "1 µM", "remaining binding [%]": 99}
{"SMILES": "CN(CCCC(F)(F)F)c1nccc(-c2cnn3ncccc23)n1", "read-out": "binding", "concentration": "1 µM", "remaining binding [%]": 63}
{"SMILES": "COc1cnc(Nc2cccc(S(N)(=O)=O)c2)nc1N1CCN(c2ccccc2)CC1", "read-out": "binding", "method": "competition with immobilised ligand", "concentration": "1 µM", "remaining binding [%]": 99}
{"SMILES": "C[C@H]1CCN(c2nccc(-c3cnn4ncccc34)n2)C1", "read-out": "binding", "concentration": "1 µM", "remaining binding [%]": 100}
{"SMILES": "COc1ncc2cc3ccccc3nc2c1C#N", "read-out": "cell-free assay", "method": "competition with immobilised ligand", "concentration": "5 µM", "remaining binding [%]": 100}
{"SMILES": "O=C(O)c1cc(-c2ccc(C3CCNCC3)cc2)c2ccc(-c3ccc(C(F)(F)F)cc3)cc2c1", "read-out": "cell-free assay", "method": "competition with immobilised ligand", "concentration": "1 µM", "remaining binding [%]": 100}
{"SMILES": "O=C(Nc1c[nH]nc1C(=O)NC1CCNCC1)c1cc(F)cc(F)c1", "read-out": "binding", "method": "competition with immobilised ligand", "concentration": "1 µM", "remaining binding [%]": 100}
{"SMILES": "Nc1ncc2c(n1)-c1c([nH]c3ccc(C#CC4CC4)cc13)CCCC2", "read-out": "binding", "method": "competition with immobilised ligand", "concentration": "1 µM", "remaining binding [%]": 93}
{"SMILES": "O=C(NCCCN1CCOCC1)c1ccc(Nc2ncc(Cl)c(-c3ccc(Cl)s3)n2)cc1", "read-out": "binding", "method": "competition with immobilised ligand", "concentration": "1 µM", "remaining binding [%]": 100}
{"SMILES": "C[C@@H](c1ccc(-n2cnc3c(N)ncnc32)cc1)N1CCc2nn(C)c(Cc3ccccc3)c2C1=O", "read-out": "binding", "method": "competition with immobilised ligand", "concentration": "0.1 µM", "remaining binding [%]": 89}
{"SMILES": "Cc1cc(-n2nc(Cc3cc(F)cc(C(F)(F)F)c3)nc2C)ccc1C(N)=O", "read-out": "cell-free assay", "method": "competition with immobilised ligand", "concentration": "1 µM", "remaining binding [%]": 100}
{"SMILES": "O=C(c1ccc(Nc2nccc(-c3cc4ccccc4s3)n2)cc1)N1CCC(N2CCCC2)CC1", "read-out": "binding", "method": "competition with immobilised ligand", "concentration": "1 µM", "remaining binding [%]": 100}
{"SMILES": "CC(C)CC(=O)N1CCc2nc(-c3ccc(Br)cc3)nc(N(C)Cc3ccccc3)c2C1", "read-out": "cell-free assay", "method": "competition with immobilised ligand", "concentration": "0.1 µM", "remaining binding [%]": 99}
{"SMILES": "COc1cnc(Nc2cccc(S(N)(=O)=O)c2)nc1N1CCN(c2ccccc2)C(=O)C1", "read-out": "binding", "method": "competition with immobilised ligand", "concentration": "1 µM", "remaining binding [%]": 100}
{"SMILES": "C[C@H](NC(=O)c1cnc2n1[C@](C)(Cc1ccc(C#N)cc1)C(=O)N2c1cc(Cl)c(F)c(Cl)c1)C(=O)NC1(c2ccccn2)CC1", "read-out": "cell-free assay", "method": "competition with immobilised ligand", "concentration": "1 µM", "remaining binding [%]": 100}
{"SMILES": "N[C@@H]1CCN(c2nccc(-c3cnn4ncccc34)n2)C1", "read-out": "binding", "concentration": "1 µM", "remaining binding [%]": 100}
{"SMILES": "Cc1cnc(Nc2ccc(C(=O)N3CCC(N4CCCC4)CC3)cc2)nc1-c1cc2ccccc2s1", "read-out": "binding", "method": "competition with immobilised ligand", "concentration": "1 µM", "remaining binding [%]": 59}
